What was measured:
[1] = target: T1, D(2) dopamine receptor (Rattus norvegicus, UniProt P61169); experiment: Agonist activity at rat dopamine D2short receptor expressed in CHO-K1 cells assessed as stimulation of [35S]GTPgammaS binding by liquid scintillation counting; type: functional, cell-based
[2] = Selectivity index, ratio of Ki for dopamine D1 receptor to Ki for rat dopamine D2short receptor
[3] = target: T1, D(2) dopamine receptor; experiment: Displacement of [3H]raclopride from rat dopamine D2short receptor expressed in CHO-K1 cells by liquid scintillation counting; type: cell-based
[4] = target: D(1A) dopamine receptor (Homo sapiens, UniProt P21728); experiment: Displacement of [3H]SCH23390 from dopamine D1 receptor expressed in Ltk deficient fibroblast cells by liquid scintillation counting; type: cell-based
[5] = target: D(2) dopamine receptor (Rattus norvegicus) (UniProt P61169); experiment: Agonist activity at rat dopamine D2short receptor expressed in CHO-K1 cells assessed as stimulation of [35S]GTPgammaS binding by liquid scintillation counting relative to dopamine; type: functional, cell-based
Outline: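 Membranes from CHO-K1 cells stably expressing the receptor were prepared by sonication in Tris buffer (pH 7.4, with NaCl, KCl, MgCl2 and EDTA). They were incubated with 0.2 nM [35S]GTPγS, 10 µM GDP and a compound concentration series for 90 min at 25 °C. Samples were filtered on GF/B and washed with ice-cold phosphate buffer before scintillation counting. Curves were fitted by non-linear regression. Means ± SEM come from ≥2 independent experiments, each in duplicate.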

Chain of D(1A) dopamine receptor (P21728 whole entry): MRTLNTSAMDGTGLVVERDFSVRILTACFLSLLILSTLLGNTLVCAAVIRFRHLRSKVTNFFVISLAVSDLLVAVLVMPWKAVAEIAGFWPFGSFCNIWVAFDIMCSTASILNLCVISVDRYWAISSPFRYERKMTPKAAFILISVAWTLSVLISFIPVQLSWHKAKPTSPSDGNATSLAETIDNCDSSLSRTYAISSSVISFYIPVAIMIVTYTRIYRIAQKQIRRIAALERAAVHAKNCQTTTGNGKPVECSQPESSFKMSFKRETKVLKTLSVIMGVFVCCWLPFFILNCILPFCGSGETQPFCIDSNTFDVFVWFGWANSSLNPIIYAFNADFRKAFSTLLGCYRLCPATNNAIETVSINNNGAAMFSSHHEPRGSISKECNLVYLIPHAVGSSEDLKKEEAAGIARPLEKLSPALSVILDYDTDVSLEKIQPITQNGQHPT
Chain of D(2) dopamine receptor (Rattus norvegicus) (P61169 whole entry): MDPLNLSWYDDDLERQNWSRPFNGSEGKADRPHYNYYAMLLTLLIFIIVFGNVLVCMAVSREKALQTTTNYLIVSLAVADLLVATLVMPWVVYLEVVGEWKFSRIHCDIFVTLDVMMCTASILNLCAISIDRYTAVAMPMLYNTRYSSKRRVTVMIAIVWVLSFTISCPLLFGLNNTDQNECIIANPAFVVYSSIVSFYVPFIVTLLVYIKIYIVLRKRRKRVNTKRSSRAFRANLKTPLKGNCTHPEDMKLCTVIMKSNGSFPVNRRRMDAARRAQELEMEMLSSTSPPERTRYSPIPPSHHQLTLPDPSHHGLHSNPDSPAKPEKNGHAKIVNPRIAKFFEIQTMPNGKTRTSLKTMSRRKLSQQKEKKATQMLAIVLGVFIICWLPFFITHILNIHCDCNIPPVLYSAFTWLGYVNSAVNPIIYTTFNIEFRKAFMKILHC
T1 sequence (P61169 whole entry): as above

Row | SMILES | EC50 [1] [nM] | Ratio Ki [2] | Ki [3] [nM] | Ki [4] [nM] | Efficacy [5] [%]
1 | CCN1CCc2cc(-c3ccc(O)cc3)cc3c2[C@H]1Cc1ccc(O)c(O)c1-3 | 8.7 | 83 | 1.5 | 124 | 112
2 | CN1CCc2cccc3c2[C@H]1Cc1ccc(O)c(O)c1-3 | – | – | – | – | 58
3 | CCN1CCc2cc(C)cc3c2[C@H]1Cc1ccc(O)c(O)c1-3 | 480 | 12 | 115 | 1340 | 112
4 | CN1CCc2cc(-c3ccccc3)cc3c2[C@H]1Cc1ccc(O)c(O)c1-3 | 23 | 7.5 | – | 88 | –
5 | CCCN1CCc2cc(-c3ccccc3)cc3c2[C@H]1Cc1ccc(O)c(O)c1-3 | 577 | 3.5 | 192 | 669 | 100
6 | CCN1CCc2cc(-c3ccccc3)cc3c2[C@H]1Cc1ccc(O)c(O)c1-3 | 51 | 2.2 | 14 | 31 | 72
7 | Cc1cc2c3c(c1)-c1c(ccc(O)c1O)C[C@H]3N(C)CC2 | 43 | – | – | – | –
8 | CN1CCc2cc(-c3ccc(O)cc3)cc3c2[C@H]1Cc1ccc(O)c(O)c1-3 | 8.5 | 182 | – | 755 | –
9 | CCCN1CCc2cc(C)cc3c2[C@H]1Cc1ccc(O)c(O)c1-3 | 40 | 30 | 9.2 | 278 | 65
10 | CCCN1CCc2cc(-c3ccc(O)cc3)cc3c2[C@H]1Cc1ccc(O)c(O)c1-3 | 12 | 47 | 2 | 94 | 99

— ChEMBL document CHEMBL1152940 (Bioorg Med Chem, 2009)
